From ChEMBL document CHEMBL3244139, “Antiarrhythmic activity of p-hydroxy-N-(2-diethylaminoethyl) benzamide (the p-hydroxy isostere of procainamide) in dogs and mice” (J Med Chem, 1977)

Columns and labels:
Plasma = assay: Plasma concentration in mongrel dog at 48 +/- 38 mg/kg, iv; type: ADME, organism-based, Canis lupus familiaris; design: route intravenous; settings: in vivo
How it was run: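 Plasma withdrawn from each aconitine-treated dog when iv infusion was discontinued; drug measured by TLC densitometry.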

Canis familiaris [1] = assay: Antiarrhythmic activity in aconitine-induced mongrel dog arrhythmic model assessed as atrial rate measured at end of infusion at 48 +/- 38 mg/kg, iv; type: functional, Canis lupus familiaris, Heart
Canis familiaris [2] = assay: Antiarrhythmic activity in aconitine-induced mongrel dog arrhythmic model assessed as decrease in ventricular rate rate measured at end of infusion at 48 +/- 38 mg/kg, iv (reference value: 205 +/- 65 BPM); type: functional, Canis lupus familiaris, Heart
[3] = Antiarrhythmic activity in mongrel dog Purkinje fiber assessed as 90% repolarization time at 10 ug/ml by Single Cell Potentials/electrophysiological technique (reference value: 274 +/- 30 ms); type: functional, Canis lupus familiaris
[4] = Toxicity in ip dosed ICR mouse assessed as acute mortality; type: organism-based; settings: in vivo
How it was run: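 Male ICR mice, 28-35 days old (av wt 26 g), in groups of ten per dose level, given drug ip. Deaths recorded at 10, 15, 30, 60, 120 and 210 min after injection to set acute mortality.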

[5] = Antiarrhythmic activity in mongrel dog Purkinje fiber assessed as rate of phase 0 depolarization (dV/dt) at 20 ug/ml by Single Cell Potentials/electrophysiological technique (reference value: 474 +/- 57 V/s); type: functional, Canis lupus familiaris
[6] = Antiarrhythmic activity in mongrel dog Purkinje fiber assessed as spontaneous intrinsic rate at 10 ug/ml by Single Cell Potentials/electrophysiological technique (reference value: 33 +/- 5 BPM); type: functional, Canis lupus familiaris
[7] = Antiarrhythmic activity in mongrel dog Purkinje fiber assessed as 50% repolarization time at 20 ug/ml by Single Cell Potentials/electrophysiological technique (reference value: 223 +/- 11 ms); type: functional, Canis lupus familiaris
Canis familiaris [8] = assay: Antiarrhythmic activity in aconitine-induced mongrel dog arrhythmic model assessed as decrease in ventricular rate rate at 48 +/- 38 mg/kg, iv after 17 +/- 16 mins from end of infusion (reference value: 205 +/- 65 BPM); type: functional, Canis lupus familiaris, Heart
[9] = Antiarrhythmic activity in mongrel dog Purkinje fiber assessed as rate of phase 0 depolarization (dV/dt) at 10 ug/ml by Single Cell Potentials/electrophysiological technique (reference value: 491 +/- 40 V/s); type: functional, Canis lupus familiaris
Canis familiaris [10] = assay: Antiarrhythmic activity in aconitine-induced mongrel dog arrhythmic model assessed as atrial rate at 48 +/- 38 mg/kg, iv after 17 +/- 16 mins from end of infusion; type: functional, Canis lupus familiaris, Heart
[11] = Antiarrhythmic activity in mongrel dog Purkinje fiber assessed as 50% repolarization time at 10 ug/ml by Single Cell Potentials/electrophysiological technique (reference value: 244 +/- 15 ms); type: functional, Canis lupus familiaris
[12] = Antiarrhythmic activity in mongrel dog Purkinje fiber assessed as spontaneous intrinsic rate at 20 ug/ml by Single Cell Potentials/electrophysiological technique (reference value: 35 +/- 7 BPM); type: functional, Canis lupus familiaris
Canis familiaris [13] = assay: Antiarrhythmic activity in aconitine-induced mongrel dog arrhythmic model assessed as mean arterial blood pressure measured at end of infusion at 48 +/- 38 mg/kg, iv (reference value: 70 +/- 8 mmHg); type: functional, Canis lupus familiaris, Artery
[14] = Therapeutic index, ratio of LD50 for ICR mouse assessed as acute mortality to ED50 for protection against chloroform-induced ventricular fibrillation in ICR mouse; type: organism-based, Cardiac ventricle; settings: in vivo, read-out: Ratio LD50/ED50
How it was run: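 Male ICR mice, 28-35 days old, dosed ip. For ED50, 8 mice per dose went into a chloroform jar 10 min after dosing and were kept there until breathing stopped; mice with no intermittent or continuous ventricular fibrillation counted as protected. ED50 was derived by Litchfield-Wilcoxon. LD50 came from acute mortality in 10 mice per dose. Index reported as LD50/ED50.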

Mus musculus [15] = assay: Antiarrhythmic activity in ip dosed ICR mouse assessed as protection against chloroform-induced ventricular fibrillation; type: functional; settings: Heart
How it was run: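 Male ICR mice, 28-35 days, mean 25 g, given drug ip, then after 10 min exposed to chloroform in a jar until breathing stopped. Protection meant no intermittent or continuous ventricular fibrillation at any point. Eight mice per dosage interval.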

[16] = Antiarrhythmic activity in mongrel dog Purkinje fiber assessed as 90% repolarization time at 20 ug/ml by Single Cell Potentials/electrophysiological technique (reference value: 284 +/- 12 ms); type: functional, Canis lupus familiaris
Mus musculus [17] = assay: Antiarrhythmic activity in ICR mouse assessed as protection against chloroform-induced ventricular fibrillation at 233 to 240 mg/kg, ip; type: functional, Heart; settings: dose mg/kg 233-240; route intraperitoneal
How it was run: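 ICR male mice, 28-35 days old, average weight 25 g, dosed ip. After 10 min they were placed in a chloroform jar and anesthetized. A mouse counted as protected if no intermittent or continuous ventricular fibrillation appeared before breathing ceased. Definite fibrillation counted as unprotected even if it later changed rhythm. Eight mice per dose.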

Structure (SMILES)	Cp (Plasma)	Activity (Canis familiaris [1])	Activity (Canis familiaris [2])	Time [3]	LD50 [4]	Activity [5]	Activity [6]	Time [7]	Activity (Canis familiaris [8])	Activity [9]	Activity (Canis familiaris [10])	Time [11]	Activity [12]	Activity (Canis familiaris [13])	selectivity ratio [14]	ED50 (Mus musculus [15])	Time [16]	Activity (Mus musculus [17])
CCN(CC)CCNC(=O)c1ccc(N)cc1.Cl [PROCAINAMIDE HYDROCHLORIDE]	118 µg/mL	225 bpm	203 bpm	334 ms	255 mg/kg	411 V/s	24 bpm	239 ms	215 bpm	421 V/s	283 bpm	265 ms	23 bpm	68 mmHg	1.8	137 mg/kg	316 ms	
CCN(CC)CCNC(=O)c1ccc([N+](=O)[O-])cc1.Cl																		38%
CCN(CC)CCNC(=O)c1ccc(NC(C)=O)cc1.Cl [ACECAINIDE HYDROCHLORIDE]																110 mg/kg		
